Assay results: ChEMBL document CHEMBL1641579, “Synthesis and biological evaluation of 7-substituted-1-(3-bromophenylamino)isoquinoline-4-carbonitriles as inhibitors of myosin light chain kinase and epidermal growth factor receptor” (Bioorg Med Chem, 2011)

What was measured:
[1] = molecular target: Mitogen-activated protein kinase 3 (Homo sapiens) (UniProt P27361); assay: Inhibition of ERK1 assessed as residual activity at 10 uM
In short: (§1)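 Kinase panel screen run as a radioactive activity assay at single compound concentration. Score reported as percent activity remaining relative to DMSO controls (100%).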

[2] = molecular target: Glycogen synthase kinase-3 beta (Homo sapiens) (UniProt P49841); assay: Inhibition of GSK3-beta assessed as residual activity at 10 uM; in short: as §1
[3] = molecular target: Insulin receptor (Homo sapiens) (UniProt P06213); assay: Inhibition of IR assessed as residual activity at 10 uM; in short: as §1
[4] = molecular target: T1, Interleukin-1 receptor-associated kinase 4 (Homo sapiens) (UniProt Q9NWZ3); assay: Inhibition of IRAK4 assessed as residual activity at 10 uM; in short: as §1
T1 sequence (whole entry): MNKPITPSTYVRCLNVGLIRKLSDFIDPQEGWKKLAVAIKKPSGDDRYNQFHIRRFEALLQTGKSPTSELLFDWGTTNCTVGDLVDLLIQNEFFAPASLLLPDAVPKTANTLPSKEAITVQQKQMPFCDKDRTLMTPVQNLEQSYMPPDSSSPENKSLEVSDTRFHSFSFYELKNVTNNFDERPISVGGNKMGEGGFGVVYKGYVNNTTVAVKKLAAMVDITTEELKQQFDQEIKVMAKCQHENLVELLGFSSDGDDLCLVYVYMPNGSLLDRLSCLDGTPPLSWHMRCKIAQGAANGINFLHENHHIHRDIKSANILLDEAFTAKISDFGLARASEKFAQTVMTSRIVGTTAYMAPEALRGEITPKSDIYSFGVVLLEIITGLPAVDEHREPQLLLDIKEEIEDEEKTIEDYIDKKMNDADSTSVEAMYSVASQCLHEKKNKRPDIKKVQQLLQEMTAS

[5] = molecular target: Serine/threonine-protein kinase MARK2 (Homo sapiens) (UniProt Q7KZI7); assay: Inhibition of MARK2 assessed as residual activity at 10 uM; in short: as §1
[6] = molecular target: Myosin light chain kinase, smooth muscle (Homo sapiens, UniProt Q15746); assay: Inhibition of smMLCK assessed as residual activity at 10 uM
In short: (§2)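 Panel screen by radioactive kinase assay at a single inhibitor concentration. Score is the percent activity remaining relative to DMSO controls (100%).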

[7] = molecular target: Homeodomain-interacting protein kinase 1 (Homo sapiens) (UniProt Q86Z02); assay: Inhibition of HIPK1 assessed as residual activity at 10 uM; in short: as §1
[8] = molecular target: Dual specificity tyrosine-phosphorylation-regulated kinase 1A (Homo sapiens) (UniProt Q13627); assay: Inhibition of DYRK1A assessed as residual activity at 10 uM; in short: as §1
[9] = molecular target: T2, Serine/threonine-protein kinase BRSK1 (Homo sapiens) (UniProt Q8TDC3); assay: Inhibition of BRSK1 assessed as residual activity at 10 uM; in short: as §1
T2 sequence (whole entry): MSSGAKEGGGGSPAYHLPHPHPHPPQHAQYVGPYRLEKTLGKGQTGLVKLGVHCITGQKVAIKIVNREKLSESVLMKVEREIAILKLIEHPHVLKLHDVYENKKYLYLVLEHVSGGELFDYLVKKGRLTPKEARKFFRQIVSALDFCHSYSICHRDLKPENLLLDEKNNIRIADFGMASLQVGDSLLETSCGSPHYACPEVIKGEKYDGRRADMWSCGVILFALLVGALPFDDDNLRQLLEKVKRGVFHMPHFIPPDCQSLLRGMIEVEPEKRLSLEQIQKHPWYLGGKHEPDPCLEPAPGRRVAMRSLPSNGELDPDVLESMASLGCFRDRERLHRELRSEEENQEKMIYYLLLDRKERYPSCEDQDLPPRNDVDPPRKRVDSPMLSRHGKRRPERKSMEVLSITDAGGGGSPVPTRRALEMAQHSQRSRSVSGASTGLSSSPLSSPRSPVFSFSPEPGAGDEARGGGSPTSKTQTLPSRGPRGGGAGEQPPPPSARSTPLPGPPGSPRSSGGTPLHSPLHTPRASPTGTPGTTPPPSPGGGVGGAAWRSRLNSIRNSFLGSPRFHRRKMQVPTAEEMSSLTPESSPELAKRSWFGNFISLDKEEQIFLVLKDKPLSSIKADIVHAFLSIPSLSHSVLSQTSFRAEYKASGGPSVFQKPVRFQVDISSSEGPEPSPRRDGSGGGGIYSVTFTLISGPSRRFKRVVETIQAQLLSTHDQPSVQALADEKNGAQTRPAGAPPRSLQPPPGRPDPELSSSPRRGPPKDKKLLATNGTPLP

[10] = molecular target: Serine/threonine-protein kinase PAK 2 (Homo sapiens) (UniProt Q13177); assay: Inhibition of PAK2 assessed as residual activity at 10 uM; in short: as §2
[11] = molecular target: Ribosomal protein S6 kinase beta-1 (Homo sapiens) (UniProt P23443); assay: Inhibition of S6K1 assessed as residual activity at 10 uM; in short: as §2
[12] = molecular target: Homeodomain-interacting protein kinase 3 (Homo sapiens) (UniProt Q9H422); assay: Inhibition of HIPK3 assessed as residual activity at 10 uM; in short: as §1
[13] = molecular target: T3, Serine/threonine-protein kinase 3 (Homo sapiens) (UniProt Q13188); assay: Inhibition of MST2 assessed as residual activity at 10 uM; in short: as §2
T3 sequence (whole entry): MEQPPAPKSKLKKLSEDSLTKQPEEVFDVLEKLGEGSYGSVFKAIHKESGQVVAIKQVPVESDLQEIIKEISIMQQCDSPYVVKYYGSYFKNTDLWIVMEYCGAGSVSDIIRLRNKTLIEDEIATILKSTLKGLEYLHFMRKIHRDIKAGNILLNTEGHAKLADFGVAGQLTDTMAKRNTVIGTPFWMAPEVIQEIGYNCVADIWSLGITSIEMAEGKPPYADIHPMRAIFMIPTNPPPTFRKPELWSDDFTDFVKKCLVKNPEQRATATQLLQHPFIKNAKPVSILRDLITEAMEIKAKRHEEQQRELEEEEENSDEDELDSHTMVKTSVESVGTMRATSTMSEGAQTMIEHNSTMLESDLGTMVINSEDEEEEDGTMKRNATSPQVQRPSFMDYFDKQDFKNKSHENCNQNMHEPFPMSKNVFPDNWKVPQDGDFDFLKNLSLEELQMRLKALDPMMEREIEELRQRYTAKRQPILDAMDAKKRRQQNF

[14] = molecular target: RAC-alpha serine/threonine-protein kinase (Homo sapiens) (UniProt P31749); assay: Inhibition of PKBalpha assessed as residual activity at 10 uM; in short: as §2

Chain of Serine/threonine-protein kinase PAK 2 (Homo sapiens) (Q13177 whole entry): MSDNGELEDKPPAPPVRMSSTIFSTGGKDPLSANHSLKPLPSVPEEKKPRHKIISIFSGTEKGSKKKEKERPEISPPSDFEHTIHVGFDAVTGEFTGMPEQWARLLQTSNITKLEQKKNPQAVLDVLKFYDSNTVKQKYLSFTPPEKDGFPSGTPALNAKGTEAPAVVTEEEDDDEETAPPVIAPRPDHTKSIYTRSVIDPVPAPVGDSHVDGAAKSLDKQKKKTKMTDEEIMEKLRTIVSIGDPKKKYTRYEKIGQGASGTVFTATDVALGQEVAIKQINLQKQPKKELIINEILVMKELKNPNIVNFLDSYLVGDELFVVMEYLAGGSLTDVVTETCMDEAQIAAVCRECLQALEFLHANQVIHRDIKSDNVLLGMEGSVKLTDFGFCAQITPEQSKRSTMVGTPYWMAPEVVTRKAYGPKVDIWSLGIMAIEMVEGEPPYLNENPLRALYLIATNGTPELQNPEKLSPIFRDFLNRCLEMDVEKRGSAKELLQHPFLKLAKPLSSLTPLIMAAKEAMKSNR
Chain of Serine/threonine-protein kinase MARK2 (Homo sapiens) (Q7KZI7 whole entry): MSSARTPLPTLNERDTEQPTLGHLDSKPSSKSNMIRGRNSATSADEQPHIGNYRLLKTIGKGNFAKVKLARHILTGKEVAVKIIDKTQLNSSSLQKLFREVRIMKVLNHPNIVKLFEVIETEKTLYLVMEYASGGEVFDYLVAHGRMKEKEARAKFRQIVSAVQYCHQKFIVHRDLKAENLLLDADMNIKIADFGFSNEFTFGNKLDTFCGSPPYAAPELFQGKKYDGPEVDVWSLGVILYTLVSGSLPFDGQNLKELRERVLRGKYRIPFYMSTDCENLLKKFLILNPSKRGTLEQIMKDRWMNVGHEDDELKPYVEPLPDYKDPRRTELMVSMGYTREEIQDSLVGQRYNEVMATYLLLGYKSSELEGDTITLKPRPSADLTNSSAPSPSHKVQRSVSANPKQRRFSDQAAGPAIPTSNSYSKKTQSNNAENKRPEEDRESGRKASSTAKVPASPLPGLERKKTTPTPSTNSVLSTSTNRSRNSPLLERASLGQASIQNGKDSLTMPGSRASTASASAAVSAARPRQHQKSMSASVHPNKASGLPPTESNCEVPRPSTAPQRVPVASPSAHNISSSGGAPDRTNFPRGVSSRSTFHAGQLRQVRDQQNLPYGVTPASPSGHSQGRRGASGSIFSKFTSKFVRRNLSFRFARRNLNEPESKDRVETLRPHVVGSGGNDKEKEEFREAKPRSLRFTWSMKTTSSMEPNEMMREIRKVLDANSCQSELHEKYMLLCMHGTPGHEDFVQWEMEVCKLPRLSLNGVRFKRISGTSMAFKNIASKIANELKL
Chain of Homeodomain-interacting protein kinase 3 (Homo sapiens) (Q9H422 whole entry, looked up): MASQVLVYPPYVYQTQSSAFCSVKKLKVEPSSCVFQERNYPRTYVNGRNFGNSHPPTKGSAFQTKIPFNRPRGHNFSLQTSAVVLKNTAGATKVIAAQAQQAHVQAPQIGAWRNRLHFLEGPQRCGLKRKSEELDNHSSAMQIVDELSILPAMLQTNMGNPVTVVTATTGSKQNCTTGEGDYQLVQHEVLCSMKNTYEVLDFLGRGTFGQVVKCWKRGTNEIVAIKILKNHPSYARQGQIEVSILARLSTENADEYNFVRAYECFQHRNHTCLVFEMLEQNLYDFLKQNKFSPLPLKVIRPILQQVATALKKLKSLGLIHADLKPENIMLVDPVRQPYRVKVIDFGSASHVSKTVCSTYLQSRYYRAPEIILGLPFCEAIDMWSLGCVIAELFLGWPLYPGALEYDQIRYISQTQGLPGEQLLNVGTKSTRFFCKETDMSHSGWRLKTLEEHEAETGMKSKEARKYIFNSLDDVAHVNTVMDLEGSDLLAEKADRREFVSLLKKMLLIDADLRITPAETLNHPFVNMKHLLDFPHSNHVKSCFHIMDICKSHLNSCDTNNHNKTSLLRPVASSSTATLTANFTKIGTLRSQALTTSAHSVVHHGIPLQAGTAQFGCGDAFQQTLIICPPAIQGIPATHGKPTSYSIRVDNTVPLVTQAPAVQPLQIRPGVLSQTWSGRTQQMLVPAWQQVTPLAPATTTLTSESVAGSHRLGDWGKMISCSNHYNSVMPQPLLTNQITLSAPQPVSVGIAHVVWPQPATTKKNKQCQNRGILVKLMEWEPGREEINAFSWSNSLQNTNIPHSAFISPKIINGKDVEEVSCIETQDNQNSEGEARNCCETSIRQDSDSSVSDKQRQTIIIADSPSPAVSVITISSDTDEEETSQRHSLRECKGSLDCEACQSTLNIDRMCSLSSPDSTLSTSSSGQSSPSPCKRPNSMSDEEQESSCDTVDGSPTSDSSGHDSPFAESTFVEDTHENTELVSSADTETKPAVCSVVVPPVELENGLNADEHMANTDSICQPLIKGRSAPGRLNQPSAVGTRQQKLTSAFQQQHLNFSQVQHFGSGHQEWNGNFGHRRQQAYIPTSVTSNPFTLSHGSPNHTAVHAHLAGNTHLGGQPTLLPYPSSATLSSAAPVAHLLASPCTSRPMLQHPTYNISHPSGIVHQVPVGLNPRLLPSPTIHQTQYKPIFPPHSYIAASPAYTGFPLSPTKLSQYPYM
Chain of Insulin receptor (Homo sapiens) (P06213 28-758 limits assumed): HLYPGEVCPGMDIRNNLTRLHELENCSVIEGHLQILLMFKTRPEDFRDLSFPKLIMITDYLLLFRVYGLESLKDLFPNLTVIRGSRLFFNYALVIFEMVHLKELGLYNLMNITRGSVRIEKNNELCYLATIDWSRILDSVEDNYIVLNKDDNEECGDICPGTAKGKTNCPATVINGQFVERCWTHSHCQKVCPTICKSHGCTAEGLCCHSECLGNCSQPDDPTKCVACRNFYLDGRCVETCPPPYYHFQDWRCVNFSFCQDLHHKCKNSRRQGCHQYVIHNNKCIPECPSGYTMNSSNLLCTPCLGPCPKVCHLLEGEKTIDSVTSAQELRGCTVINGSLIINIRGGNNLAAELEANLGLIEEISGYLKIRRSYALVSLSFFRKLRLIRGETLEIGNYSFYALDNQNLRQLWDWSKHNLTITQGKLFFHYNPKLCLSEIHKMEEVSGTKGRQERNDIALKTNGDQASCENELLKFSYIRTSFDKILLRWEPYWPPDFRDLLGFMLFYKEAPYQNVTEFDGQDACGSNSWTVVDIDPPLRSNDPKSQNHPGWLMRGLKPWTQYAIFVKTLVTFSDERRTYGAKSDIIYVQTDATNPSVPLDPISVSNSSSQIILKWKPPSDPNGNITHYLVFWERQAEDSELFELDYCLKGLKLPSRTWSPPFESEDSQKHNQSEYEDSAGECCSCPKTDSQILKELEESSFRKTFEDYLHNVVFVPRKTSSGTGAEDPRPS
Chain of Insulin receptor (Homo sapiens) (P06213 763-1382 limits assumed): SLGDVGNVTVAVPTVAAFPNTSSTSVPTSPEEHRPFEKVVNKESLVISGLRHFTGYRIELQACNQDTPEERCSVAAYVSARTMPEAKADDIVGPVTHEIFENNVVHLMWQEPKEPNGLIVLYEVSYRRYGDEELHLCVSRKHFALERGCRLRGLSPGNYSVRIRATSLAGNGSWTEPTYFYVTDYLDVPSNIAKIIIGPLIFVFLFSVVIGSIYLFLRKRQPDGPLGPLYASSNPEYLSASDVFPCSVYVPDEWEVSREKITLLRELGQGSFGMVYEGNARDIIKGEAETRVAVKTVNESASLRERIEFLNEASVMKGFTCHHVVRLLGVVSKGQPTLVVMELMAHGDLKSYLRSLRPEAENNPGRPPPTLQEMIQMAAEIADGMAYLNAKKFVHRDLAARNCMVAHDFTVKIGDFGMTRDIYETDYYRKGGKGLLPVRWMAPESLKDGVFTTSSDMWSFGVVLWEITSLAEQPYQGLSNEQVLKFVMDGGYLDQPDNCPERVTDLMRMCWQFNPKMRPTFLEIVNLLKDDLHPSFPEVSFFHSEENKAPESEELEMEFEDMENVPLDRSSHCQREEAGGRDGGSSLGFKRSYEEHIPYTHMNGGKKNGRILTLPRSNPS
Chain of Homeodomain-interacting protein kinase 1 (Homo sapiens) (Q86Z02 whole entry, looked up): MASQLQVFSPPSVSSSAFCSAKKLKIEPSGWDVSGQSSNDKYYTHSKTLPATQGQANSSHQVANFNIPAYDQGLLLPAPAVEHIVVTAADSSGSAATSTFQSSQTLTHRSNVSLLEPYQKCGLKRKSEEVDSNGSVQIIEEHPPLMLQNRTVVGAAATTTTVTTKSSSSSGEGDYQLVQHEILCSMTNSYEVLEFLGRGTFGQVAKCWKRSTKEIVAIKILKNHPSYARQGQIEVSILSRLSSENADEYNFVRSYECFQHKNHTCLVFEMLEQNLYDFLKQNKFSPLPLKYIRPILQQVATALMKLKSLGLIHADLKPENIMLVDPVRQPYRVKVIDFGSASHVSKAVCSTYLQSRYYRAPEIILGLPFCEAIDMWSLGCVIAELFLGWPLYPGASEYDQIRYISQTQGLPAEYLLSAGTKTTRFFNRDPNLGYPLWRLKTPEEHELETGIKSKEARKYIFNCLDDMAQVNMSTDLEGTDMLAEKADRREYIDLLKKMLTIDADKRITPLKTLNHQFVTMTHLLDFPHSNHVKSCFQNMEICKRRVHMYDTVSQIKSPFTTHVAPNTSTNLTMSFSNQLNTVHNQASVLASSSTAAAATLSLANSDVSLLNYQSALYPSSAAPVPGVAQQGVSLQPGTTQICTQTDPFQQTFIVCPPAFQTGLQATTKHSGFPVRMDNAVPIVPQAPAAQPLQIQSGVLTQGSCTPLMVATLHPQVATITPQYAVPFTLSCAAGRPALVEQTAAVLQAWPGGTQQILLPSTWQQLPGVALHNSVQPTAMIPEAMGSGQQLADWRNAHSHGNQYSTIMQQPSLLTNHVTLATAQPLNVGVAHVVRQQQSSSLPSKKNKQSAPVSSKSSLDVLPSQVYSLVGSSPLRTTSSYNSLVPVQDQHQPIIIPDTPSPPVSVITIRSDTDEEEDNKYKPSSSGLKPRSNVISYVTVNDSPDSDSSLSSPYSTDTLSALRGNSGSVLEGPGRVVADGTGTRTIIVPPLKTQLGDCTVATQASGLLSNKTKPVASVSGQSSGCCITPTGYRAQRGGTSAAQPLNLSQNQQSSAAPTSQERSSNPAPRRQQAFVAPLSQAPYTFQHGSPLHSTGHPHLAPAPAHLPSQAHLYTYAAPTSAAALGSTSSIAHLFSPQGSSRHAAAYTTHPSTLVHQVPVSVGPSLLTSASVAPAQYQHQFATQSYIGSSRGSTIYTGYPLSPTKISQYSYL

With CN1CCN(CCC(=O)Nc2ccc3c(C#N)cnc(Nc4cccc(Br)c4)c3c2)CC1 the Activity [1] was 85%, the Activity [2] was 100% and the Activity [3] was 95%. The Activity [4] was 100%, the Activity [5] was 100% and the Activity [6] was 9%. For the same compound, the Activity [7] was 83%, the Activity [8] was 79% and the Activity [9] was 89%. For the same compound, the Activity [10] was 90%, the Activity [11] was 82% and the Activity [12] was 87%. The Activity [13] was 86% and the Activity [14] was 100%.
With CN(C)C/C=C/C(=O)Nc1ccc2c(C#N)cnc(Nc3cccc(Br)c3)c2c1 the Activity [1] was 83%, the Activity [2] was 78% and the Activity [3] was 77%. It also gave an Activity [4] of 93%, an Activity [5] of 90% and an Activity [6] of 33%. The Activity [7] was 100%, the Activity [8] was 60% and the Activity [9] was 95%. It also gave an Activity [10] of 81%, an Activity [11] of 71% and an Activity [12] of 91%. For the same compound, the Activity [13] was 82% and the Activity [14] was 93%.
CN(C)CCCC(=O)Nc1ccc2c(C#N)cnc(Nc3cccc(Br)c3)c2c1 showed an Activity [1] of 93%, an Activity [2] of 100% and an Activity [3] of 93%. For the same compound, the Activity [4] was 98%, the Activity [5] was 100% and the Activity [6] was 11%. It also gave an Activity [7] of 95%, an Activity [8] of 75% and an Activity [9] of 66%. The Activity [10] was 80%, the Activity [11] was 84% and the Activity [12] was 93%. The Activity [13] was 99% and the Activity [14] was 100%.
